Measured values reported in ChEMBL document CHEMBL4041548, “Ester Prodrugs of IHVR-19029 with Enhanced Oral Exposure and Prevention of Gastrointestinal Glucosidase Interaction” (ACS Med Chem Lett, 2017).

Columns and labels:
[1] = Prodrug activation in simulated gastric fluid assessed as 3-(tert-butyl)-1-cyclohexyl-1-(6-((2R,3R,4R,5S)-3,4,5-trihydroxy-2-(hydroxymethyl)piperidin-1-yl)hexyl)urea formation at 5 uM measured after 4 hrs by LC-MS/MS analysis
How it was run: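 Chemical stability assessed by incubation in simulated gastric fluid and simulated intestinal fluid; percent of compound remaining was measured.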

[2] = Inhibition of pig liver endoplasmic reticulum alpha glucosidase-2 using 4-methylumbelliferyl-alpha-D-glucoside as substrate measured after 60 mins by fluorescence analysis; parameters: species or system Sus scrofa
[3] = Inhibition of endoplasmic reticulum alpha-glucosidase in human Huh7.5 cells infected with DENV assessed as reduction in viral growth by measuring DENV RNA level by qRT-PCR method; format: cell-based
How it was run: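 Huh7.5 cells infected with dengue virus and treated with a concentration series of the compounds (n = 4). DENV RNA was quantified by qRT-PCR and the EC50 was calculated.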

[4] = Metabolic stability in pooled mouse liver microsomes assessed as parent compound remaining at 200 uM measured after 60 mins in presence of NADPH and UDPGA by LC-MS/MS analysis; format: ADME, microsome; conditions: read-out: Stability
How it was run: (§1)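 Prodrugs or parent incubated in pooled human or mouse liver microsomes for up to 60 min, with or without cofactor. Percent remaining and percent conversion to the parent were measured.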

[5] = Metabolic stability in pooled mouse liver microsomes assessed as parent compound remaining at 200 uM measured after 60 mins by LC-MS/MS analysis; format: ADME, microsome; conditions: liver microsomes, read-out: Stability; how it was run: as §1
[6] = test system: Mus musculus; assay: Prodrug activation in po dosed BALB/c mouse assessed as 3-(tert-butyl)-1-cyclohexyl-1-(6-((2R,3R,4R,5S)-3,4,5-trihydroxy-2-(hydroxymethyl)piperidin-1-yl)hexyl)urea formation measured up to 4 hrs by LC-MS/MS analysis; format: organism-based; conditions: in vivo
How it was run: (§2)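 Male BALB/c mice dosed with the prodrugs or the parent orally (25 or 100 mg/kg) or intravenously (5 mg/kg). The parent compound was quantified in plasma and PK parameters were derived from it. The first sampling point was 5 min post-dose, and prodrugs were tracked up to 4 h.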

[7] = test system: Mus musculus; assay: Prodrug activation in BALB/c mouse assessed as 3-(tert-butyl)-1-cyclohexyl-1-(6-((2R,3R,4R,5S)-3,4,5-trihydroxy-2-(hydroxymethyl)piperidin-1-yl)hexyl)urea half life at 5 mg/kg, iv as bolus administration by LC-MS/MS analysis; format: organism-based; conditions: in vivo; how it was run: as §2
[8] = test system: Mus musculus; assay: Prodrug activation in BALB/c mouse assessed as 3-(tert-butyl)-1-cyclohexyl-1-(6-((2R,3R,4R,5S)-3,4,5-trihydroxy-2-(hydroxymethyl)piperidin-1-yl)hexyl)urea AUC(0 to infinity) at 100 mg/kg, po administered as single dose by LC-MS/MS analysis; format: organism-based; parameters: dose 100 mg/kg, route oral, time infinity; conditions: in vivo
[9] = test system: Mus musculus; assay: Prodrug activation in po dosed BALB/c mouse assessed as 3-(tert-butyl)-1-cyclohexyl-1-(6-((2R,3R,4R,5S)-3,4,5-trihydroxy-2-(hydroxymethyl)piperidin-1-yl)hexyl)urea formation measured after 5 mins by LC-MS/MS analysis; format: organism-based; conditions: in vivo; how it was run: as §2
[10] = test system: Mus musculus; assay: Prodrug activation in BALB/c mouse assessed as 3-(tert-butyl)-1-cyclohexyl-1-(6-((2R,3R,4R,5S)-3,4,5-trihydroxy-2-(hydroxymethyl)piperidin-1-yl)hexyl)urea formation at 100 mg/kg, po administered as single dose measured after 3 hrs by LC-MS/MS analysis; format: organism-based; conditions: in vivo; how it was run: as §2

Row | SMILES | Drug metabolism [1] [%] | IC50 [2] [µM] | EC50 [3] [µM] | remaining at 1 h, 200 µM [4] [%] | remaining at 1 h, 200 µM [5] [%] | Drug metabolism [6] | t1/2 [7] [h] | AUC [8] [ng·mL·h] | Drug metabolism [9] | Drug metabolism [10] [µM]
1 | CC(C)C(=O)OC[C@@H]1[C@@H](OC(=O)C(C)C)[C@H](OC(=O)C(C)C)[C@@H](OC(=O)C(C)C)CN1CCCCCCN(C(=O)NC(C)(C)C)C1CCCCC1 | 0 | > 100 | 94.7 | 5 | 7 | Metabolite_Notdetected | 1.25 | 362 | – | –
2 | CCCC(=O)OC[C@@H]1[C@@H](OC(=O)CCC)[C@H](OC(=O)CCC)[C@@H](OC(=O)CCC)CN1CCCCCCN(C(=O)NC(C)(C)C)C1CCCCC1 | 0 | > 100 | 16.1 | 10 | 12 | – | 0.84 | 3884 | Metabolite_Detected | > 1
3 | CC(=O)OC[C@@H]1[C@@H](OC(C)=O)[C@H](OC(C)=O)[C@@H](OC(C)=O)CN1CCCCCCN(C(=O)NC(C)(C)C)C1CCCCC1 | 0 | > 100 | 15.6 | 0 | 0 | – | 1.11 | 1912 | Metabolite_Detected | –
